Measured values reported in ChEMBL document CHEMBL1152193, “Structure-activity relationships of natural and non-natural amino acid-based amide and 2-oxoamide inhibitors of human phospholipase A(2) enzymes” (Bioorg Med Chem, 2008).

Tests used:
[1] = target: T1, Phospholipase A2 group V (Homo sapiens) (UniProt P39877); experiment: Inhibition of human group 5 Ca2+-dependent secretory phospholipase A2 at 0.091 mole fraction by modified Dole assay
T1 sequence (whole entry): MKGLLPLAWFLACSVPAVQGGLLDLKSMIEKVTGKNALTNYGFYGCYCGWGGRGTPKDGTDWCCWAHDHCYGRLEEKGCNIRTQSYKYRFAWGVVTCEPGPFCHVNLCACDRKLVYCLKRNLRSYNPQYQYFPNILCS

[2] = target: T2, 85/88 kDa calcium-independent phospholipase A2 (Homo sapiens) (UniProt O60733); experiment: Inhibition of human group 6A cytosolic Ca(2+)-independent phospholipase A2 at 0.091 mole fraction by modified Dole assay
T2 sequence (whole entry): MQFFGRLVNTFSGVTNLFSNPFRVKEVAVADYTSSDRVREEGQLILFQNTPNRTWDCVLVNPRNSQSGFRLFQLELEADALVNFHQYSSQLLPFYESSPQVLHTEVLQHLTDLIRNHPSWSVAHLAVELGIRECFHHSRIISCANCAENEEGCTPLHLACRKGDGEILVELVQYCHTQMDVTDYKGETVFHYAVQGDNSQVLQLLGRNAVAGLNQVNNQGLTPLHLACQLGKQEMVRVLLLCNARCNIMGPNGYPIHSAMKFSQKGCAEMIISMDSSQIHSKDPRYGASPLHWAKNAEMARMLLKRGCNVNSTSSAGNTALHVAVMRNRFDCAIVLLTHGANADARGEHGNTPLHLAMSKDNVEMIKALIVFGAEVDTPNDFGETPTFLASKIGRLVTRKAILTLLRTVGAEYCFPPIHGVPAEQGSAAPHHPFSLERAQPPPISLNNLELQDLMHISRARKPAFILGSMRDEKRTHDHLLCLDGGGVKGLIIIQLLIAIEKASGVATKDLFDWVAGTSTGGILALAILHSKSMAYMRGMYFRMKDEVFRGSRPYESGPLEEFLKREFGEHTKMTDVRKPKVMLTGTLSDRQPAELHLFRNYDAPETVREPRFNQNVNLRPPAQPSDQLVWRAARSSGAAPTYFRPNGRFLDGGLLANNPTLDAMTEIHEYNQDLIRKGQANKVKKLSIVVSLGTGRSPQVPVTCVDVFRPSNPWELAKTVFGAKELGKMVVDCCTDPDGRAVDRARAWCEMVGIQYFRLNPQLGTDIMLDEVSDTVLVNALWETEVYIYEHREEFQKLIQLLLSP

[3] = target: T3, Cytosolic phospholipase A2 (Homo sapiens) (UniProt P47712); experiment: Inhibition of human group 4A cytosolic Ca2+-dependent phospholipase A2 at 0.091 mole fraction by modified Dole assay
T3 sequence (whole entry): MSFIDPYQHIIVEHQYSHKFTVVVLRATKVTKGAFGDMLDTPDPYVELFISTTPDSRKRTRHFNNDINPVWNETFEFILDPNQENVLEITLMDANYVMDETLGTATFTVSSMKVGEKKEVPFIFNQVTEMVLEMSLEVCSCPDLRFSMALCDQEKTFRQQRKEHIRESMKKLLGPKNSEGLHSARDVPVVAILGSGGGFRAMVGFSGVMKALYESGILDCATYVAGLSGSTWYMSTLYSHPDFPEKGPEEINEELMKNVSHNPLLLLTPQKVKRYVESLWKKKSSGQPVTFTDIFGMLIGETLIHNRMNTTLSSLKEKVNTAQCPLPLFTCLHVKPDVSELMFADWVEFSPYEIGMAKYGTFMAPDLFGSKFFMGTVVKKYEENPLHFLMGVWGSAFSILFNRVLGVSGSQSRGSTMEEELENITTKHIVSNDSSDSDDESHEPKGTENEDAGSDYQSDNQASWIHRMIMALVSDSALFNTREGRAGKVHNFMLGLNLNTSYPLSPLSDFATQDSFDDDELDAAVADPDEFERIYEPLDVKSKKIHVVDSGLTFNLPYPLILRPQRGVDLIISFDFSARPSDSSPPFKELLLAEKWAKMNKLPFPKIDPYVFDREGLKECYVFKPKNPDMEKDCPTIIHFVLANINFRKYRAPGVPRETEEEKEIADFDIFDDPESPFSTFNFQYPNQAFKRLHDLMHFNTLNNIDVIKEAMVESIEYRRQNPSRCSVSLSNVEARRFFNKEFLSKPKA
Outline: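 Buffer: 100 mM HEPES pH 7.5, 90 μM CaCl2, 2 mM DTT, 0.1 mg/ml BSA. Inhibitor present at 0.091 mole fraction of the total substrate interface; percent inhibition determined.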

SMILES	inhibition [1]	inhibition [2]	inhibition [3]
CCCCCCCCCCCCCCC(=O)C(=O)NCCC(=O)OCC	59%	51%	44%
CCCCCCCCCCCCCCC(=O)C(=O)N[C@@H](CCCC)CCC(=O)OC	86%	78%	87%
CCCCCCCCCCCCCCC(=O)C(=O)NCCCC(=O)OCc1ccccc1	38%	< 25%	35%
CCCCCCCCCCCCCCC(=O)C(=O)NCCCCC(=O)OC	42%	< 25%	< 25%
CCCCCCCCCCCCCCC(=O)C(=O)NCCC(=O)OC(C)(C)C	72%	54%	79%
CCCCCCCCCCCCCCC(=O)C(=O)NCC(=O)OC	52%	45%	62%
CCCCCCCCCCCCCCC(=O)C(=O)NCCCC(=O)CCCC	< 25%	< 25%	32%
CCCCCCCCCCCCCCC(=O)C(=O)NCCC(=O)OC	48%	< 25%	< 25%
CCCCCCCCCCCCCCC(=O)C(=O)NCCCCC(=O)OC(C)(C)C	72%	62%	74%
C=CCOC(=O)CCCNC(=O)C(=O)CCCCCCCCCCCCCC	38%	63%	53%
CCCCCCCCCCCCCCC(=O)C(=O)N[C@@H](CCCC)CCCCC(=O)OCC	< 25%	66%	62%
CCCCCCCCCCCCCCC(=O)C(=O)NCC(=O)OCC	62%	62%	74%
CCCCCCCCCCCCCCC(=O)C(=O)N[C@H](/C=C/C=C/C(=O)O)CCCC	< 25%	< 25%	85%
CCCCCCCCCCCCCCC(=O)C(=O)NCC(=O)OC(C)(C)C	82%	53%	80%
CC(C)(C)OC(=O)CCNC(=O)C(=O)CCCCCCc1ccccc1	69%	81%	82%
CCCC[C@@H](CCC(=O)O)NC(=O)CCCCCCc1ccccc1	< 25%	< 25%	< 25%

More lines, now with the values ahead:

inhibition [1]	inhibition [2]	inhibition [3]	SMILES
87%	72%	85%	CCCCCCCCCCCCCCC(=O)C(=O)N[C@@H](C)CCC(=O)OC(C)(C)C
95%	< 25%	< 25%	CCCC[C@H](CCC(=O)O)NC(=O)CCCCCCc1ccccc1
52%	74%	64%	CCCCCCCCCCCCCCC(=O)C(=O)N[C@H](/C=C/C=C/C(=O)OCC)CCCC
30%	31%	54%	COC(=O)CNC(=O)C(=O)CCCCCCc1ccccc1
65%	65%	83%	CCCCCCCCCCCCCCC(=O)C(=O)N[C@H](CCC(=O)OC)CC(C)C
66%	57%	36%	CC(C)(C)OC(=O)CCNC(=O)CCCCCCc1ccccc1
78%	< 25%	87%	CCCCCCCCCCCCCCC(=O)C(=O)Nc1ccc(C(=O)OCC)cc1
< 25%	< 25%	< 25%	COC(=O)CNC(=O)CCCCCCc1ccccc1
64%	51%	62%	CCCCCCCCCCCCCCC(=O)C(=O)NCCCCOCC
47%	35%	31%	CCCCCCCCCCCCCCC(=O)C(=O)NCCCCC(=O)OCC
